Sampled rows, rich in hits. Any-hit rate of the full collection: about 3.9%.
TAAR1 ag: agonists of human TAAR1 | Q96RJ0 | CHO RD-HGA16 TAAR1, Fluo-8 calcium fluorescence; vehicle wells 0%, saturating PEA agonist 100% | activation, % at 3 µM | hit rate 0.99% among 360,000 | AID 624467;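 active = activation above the mean activation of all test compounds in the run plus 3 SD, cut at about 38% in these data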
Target sequence (Q96RJ0 whole entry, looked up): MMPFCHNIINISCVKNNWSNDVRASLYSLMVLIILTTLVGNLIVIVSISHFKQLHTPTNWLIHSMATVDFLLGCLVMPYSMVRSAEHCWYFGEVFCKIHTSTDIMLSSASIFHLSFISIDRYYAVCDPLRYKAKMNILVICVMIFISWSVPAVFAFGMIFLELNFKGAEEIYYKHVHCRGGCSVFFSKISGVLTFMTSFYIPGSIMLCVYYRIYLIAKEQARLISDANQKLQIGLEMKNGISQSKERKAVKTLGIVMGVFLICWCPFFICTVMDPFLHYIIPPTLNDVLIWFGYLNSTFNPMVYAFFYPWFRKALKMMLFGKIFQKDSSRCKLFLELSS
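Repeats: no replicates (n 1) | Material: CHO-derived RD-HGA16 cells with stable Gα16 and human TAAR1 | Technique: Kinetic Fluo-8 calcium fluorescence | Schedule: 17-24 h seeding, 75 min 37 °C dye, 30 min RT | Evaluation: % activation from peak over basal fluorescence ratio, DMSO-to-PEA scaled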
ANO1 block: inhibitors of mouse TMEM16A calcium-activated chloride channel. AID 588511. HEK293 TMEM16A/YFP iodide influx fluorescence, ionomycin. normalized B-score (activity score, 25-100; higher = stronger inhibition) at 10 µM. hit rate 1.2% among 310,000. Q8BHY3;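 active = ratio plate-corrected score three or more library SD toward inhibition, starting fluorescence score within five deviations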;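 also: score derived from kinetic fluorescence span divided by baseline fluorescence per well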
CRFBP-R2 agonist: agonists of human CRF-binding protein/CRF-R2 receptor complex | HEK293 CRF-R2/CRF-BP, calcium dye fluorescence (FLIPR); percent of saturating CRF peptide response | activation, % at 13.2 µM | hit rate 0.46% among 350,000 | AID 588473;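 active = activation of at least 50%, plus an integration ratio under a set limit after plate pattern correction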
TMEM16A act: mouse TMEM16A channel activation, primary screen; Q8BHY3; HEK293 TMEM16A/YFP-H148Q/I152L, iodide quench fluorescence; active compounds read low; B-score at 10 µM; hit rate 0.3% among 340,000;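 active = fluorescence-ratio B-score plate-corrected deviation score at least 3 library SD below zero, with starting fluorescence score within 5 deviations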;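 also: channel opened by trigger with iodide after compound preincubation; score built on the fluorescence ratio of max minus min over baseline; more negative score means more quench and so TMEM16A activation or potentiation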
CRFBP-R2 block: CRF-BP/CRF-R2 complex antagonism; HEK293 CRF-R2/CRF-BP, CRF-induced calcium fluorescence; inhibition, % at 11.8 µM; hit rate 0.59% among 350,000;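 active = inhibition of the ligand-induced calcium signal above about 50% at the single tested concentration, limit read from the data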
TAAR1 antagonist: antagonists of human TAAR1. Q96RJ0. hit rate 1.5% among 360,000. CHO RD-HGA16 TAAR1, Fluo-8 calcium fluorescence, antagonist. inhibition, % at 3 µM;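 active = inhibition above a per-plate cutoff, the mean inhibition of test compounds on that plate plus 3 SD, cut at about 49% in these data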
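Test system: RD-HGA16 CHO cells with stable hTAAR1 and Gα16 / Probe or stimulus: EC80 β-phenethylamine stimulus / Times: seeding 17-24 h prior, 75-min 37 °C, 30-min RT dye loading / Detection: Fluo-8 calcium-sensitive fluorescence / Read-out basis: % inhibition scaled between DMSO and EC80 PEA controls / Repeats: singlicate, one well per test compound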
Each line names hits and unclear results; the compound was inactive in the other large screens.

CCOC(=O)c1nnn(-c2nonc2N)c1CN(C)C1CCCCC1	CRFBP-R2 block 60.1
CCOC(=O)c1[nH]c(CN2CCN(c3ccc(OC)cc3)CC2)c(C(=O)OCC)c1C	TAAR1 ag 50.8
O=C1N=c2ccccc2=C1c1sc(Nc2ccc(O)cc2)nc1O	CRFBP-R2 block 60 (no result: ANO1 block)
c1ccc(Nc2nc(-c3ccccc3)ns2)cc1	TMEM16A act -8.9
CC1(C)OC(=O)C(=Cc2ccc(-c3ccc(S(N)(=O)=O)cc3)o2)C(=O)O1	TMEM16A act -6.2, CRFBP-R2 block 81
Cc1cc(C)cc(N2C(=O)CSC2c2cccs2)c1 (stereo not given)	CRFBP-R2 agonist 51
Oc1ccc(Br)cc1CNc1cnc2ccccc2c1	none
CCC(C)NC(=O)c1cc(S(=O)(=O)N2CCCCC2)c[nH]1 (stereo not given)	none
CCOc1ccc(OCCC(=O)OCC(=O)Nc2ccc(C)c(S(=O)(=O)N3CCCCC3)c2)cc1	ANO1 block 100
CC(=O)n1cc([C@H]2C=C(C(=O)Nc3ccccc3)O[C@@H](OCc3ccc(CO)cc3)C2)c2ccccc21	none (no result: TAAR1 ag, TAAR1 antagonist)
CCSc1n[nH]c2nc3c(c(=O)n12)C1(CCCC1)Cc1ccccc1-3	none
O=C(NCCOCc1ccccc1)C(c1ccccc1)c1ccccc1	none
Cc1ccccc1C(=O)Nc1ccc(C(=O)N/N=C/c2ccc(F)cc2)cc1	none
CSc1ccc(C(O)c2ncc(-c3cccc(F)c3)[nH]2)cc1 (stereo not given)	none (no result: ANO1 block, CRFBP-R2 agonist, TMEM16A act, CRFBP-R2 block)
Cc1ccc(S(=O)(=O)N2CCCCC2)cc1NC(=O)COC(=O)c1ccc(O)cc1	none
CSc1ccccc1NC(=O)c1cc(CC(C)C)on1	CRFBP-R2 block 63
CN(C)CC(CCC(CN(C)C)C(=O)c1ccccc1)C(=O)c1ccccc1 (stereo not given)	TMEM16A act -9.5 (no result: TAAR1 ag, ANO1 block, TAAR1 antagonist)
O=C(NCc1cccc(F)c1)c1cccc2c1C(=O)c1ccc(N3CCCC3)cc1S2(=O)=O	CRFBP-R2 agonist 91 (no result: TAAR1 ag, ANO1 block, TAAR1 antagonist)
O=C1NC(Cc2ccccc2)c2nc3ccc(F)cc3c(=O)n2-c2cc3ccccc3cc21 (stereo not given)	TAAR1 antagonist 49 (no result: ANO1 block, TMEM16A act)
CN(NS(=O)(=O)c1ccc(Cl)cc1)c1nc(C(F)(F)F)nc2ccccc12	ANO1 block 100
CC(C)CC(C(=O)Nn1cnnc1)N1C(=O)c2ccccc2C1=O (stereo not given)	CRFBP-R2 block 59
COc1ccc(-c2c(NC(=O)c3ccco3)oc3c(C)cccc3c2=O)cc1	none
Cc1ccc(NC(=O)C(C)c2ccc(-c3ccccc3)c(F)c2)cc1 (stereo not given)	TAAR1 antagonist 55
CCc1ccc(C2c3[nH]c4ccccc4c3CCN2C(=O)c2ccc(=O)n(C)n2)cc1 (stereo not given)	none
O=C(C1CCCN1S(=O)(=O)c1cccc2cccnc12)N1CCn2c1nc1ccccc12 (stereo not given)	none (no result: TAAR1 ag, TAAR1 antagonist)
COc1ccc(NC(=O)COc2ccc(/C=N/O)cc2OC)cc1	none
COc1ccccc1N1CCN(C(=O)CSc2nc3ccccc3[nH]2)CC1	ANO1 block 25
COc1ccc2c(Cl)c(C(=O)N/N=C3\CCCC(=O)C3)sc2c1	CRFBP-R2 agonist 79
Cc1ccccc1CNC(=O)c1ccccc1N	CRFBP-R2 block 55
CC(C)C[C@@H](CN(N=O)[C@@H](Cc1ccccc1)CN(C)N=O)N(CCc1ccccc1)N=O	none
CS(=O)(=O)c1ccccc1C(=O)Nc1ccccc1Cc1ccccc1	none
O=C(CCC1CCCN(C(=O)c2cc(F)ccc2F)C1)N1CCN(c2ccccn2)CC1 (stereo not given)	none (no result: ANO1 block, TMEM16A act)
CNC(=O)C[C@H]1C(=O)N(c2ccccc2)C[C@@H]1CSC	none (no result: ANO1 block, TMEM16A act)
CC(=O)Nc1ccc(OCC(O)CN2C(C)(C)CC(O)CC2(C)C)cc1 (stereo not given)	CRFBP-R2 block 53
CCOC(=O)c1cnc(-n2nc(C)cc2C)nc1NC	none
O=C(/C=C/c1ccc(Cl)c([N+](=O)[O-])c1)Nc1cccc(NC(=O)c2ccco2)c1	TAAR1 antagonist 69
COc1ccc(-c2nn(-c3ccccc3)cc2C(=O)Nc2nccs2)cc1	none
OCCNCc1cc(Br)ccc1OCc1ccc(Cl)cc1	none
O=C(O)c1ccccc1C1=Nc2ccc(O)cc2Oc2cc(O)ccc21	CRFBP-R2 agonist 107.2
Cn1c(-c2ccc(C#N)cc2)c(C#Cc2ccccc2)c2ccccc21	none (no result: ANO1 block, TMEM16A act)
Clc1ccc(-c2noc(CSc3nnc(-c4ccncc4)n3-c3ccccc3)n2)cc1	ANO1 block 100
CCCOC(=O)c1cc(NC(=O)/C=C/c2ccccc2)ccc1O	none (no result: CRFBP-R2 agonist, TMEM16A act, CRFBP-R2 block)
OCCN1CCN(C(=S)Nc2ccc(Oc3ccccc3)cc2)CC1	none
CCOc1ccc(S(=O)(=O)Nc2ccc(F)cc2)c(C)c1C	ANO1 block 25
CC1=C(C#N)C(=O)NC(C)(C)C1	CRFBP-R2 block 54
Cc1ccc(C(=O)NCc2cccnc2)o1	CRFBP-R2 block 84
CCOc1ccccc1OCCCOc1ccc([N+](=O)[O-])cc1Cl	none
Nc1cc(=O)[nH]c(SC/C=C/c2ccccc2)n1	none
O=C(CSc1nnc(Cc2csc(Nc3cccc(Cl)c3)n2)o1)N1CCc2ccccc21	TAAR1 antagonist 51
CC(=O)NC1=NC(=O)/C(=C/c2cc(C)n(-c3cccc(C(=O)O)c3)c2C)S1	TMEM16A act -6.4 (no result: ANO1 block)
O=C1c2ccccc2C(=O)N1Cc1cc(-c2ccc(Cl)cc2)no1	TAAR1 antagonist 49
C=CCNC(=O)c1c(Cl)cnn1-c1ccc(C)cc1	none
CCC(=O)N1c2ccccc2NC2=C(C(=O)CCC2)C1c1ccc(N(C)C)cc1 (stereo not given)	none
Cc1ccc(C(=O)N2CCN(S(=O)(=O)c3ccccc3)CC2)s1	none
COc1ccc(NC(=O)Nc2nnc(-c3ccncc3)s2)cc1	TAAR1 antagonist 49
Nc1c(C(=O)N2CCOCC2)sc2nc3c(cc12)CCC3	CRFBP-R2 block 50

Screens: PubChem BioAssay, several laboratories
